Calls of active or inactive are those of the source. No cut-off for these calls is given here.
Tests used:
[1] = target: T1, Polyamine deacetylase HDAC10 (Homo sapiens, UniProt Q969S8); experiment: Inhibition of HDAC10 (unknown origin) using fluorogenic tetrapeptide RHKK(Ac) substrate by fluorescence assay
T1 sequence (Q969S8 whole entry): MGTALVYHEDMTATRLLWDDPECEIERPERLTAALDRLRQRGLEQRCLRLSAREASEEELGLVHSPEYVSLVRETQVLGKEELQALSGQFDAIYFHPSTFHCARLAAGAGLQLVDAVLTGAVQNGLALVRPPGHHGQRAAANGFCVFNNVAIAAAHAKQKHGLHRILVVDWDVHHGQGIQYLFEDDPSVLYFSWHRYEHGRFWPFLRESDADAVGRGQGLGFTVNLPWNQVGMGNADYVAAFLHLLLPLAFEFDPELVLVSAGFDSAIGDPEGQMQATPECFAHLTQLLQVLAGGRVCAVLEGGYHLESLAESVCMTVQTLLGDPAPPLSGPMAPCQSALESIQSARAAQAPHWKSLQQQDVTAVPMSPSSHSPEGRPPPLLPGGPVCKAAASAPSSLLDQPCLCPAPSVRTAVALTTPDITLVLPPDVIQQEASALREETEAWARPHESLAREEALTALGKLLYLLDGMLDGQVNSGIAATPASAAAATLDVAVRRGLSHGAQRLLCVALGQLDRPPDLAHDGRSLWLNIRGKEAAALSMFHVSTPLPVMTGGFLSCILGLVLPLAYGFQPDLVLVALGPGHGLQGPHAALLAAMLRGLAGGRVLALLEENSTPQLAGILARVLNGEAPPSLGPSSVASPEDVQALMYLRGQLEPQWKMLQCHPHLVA

Histone deacetylase 2 [2] = target: T2, Histone deacetylase 2 (Homo sapiens, UniProt Q92769); experiment: Inhibition of HDAC2 (unknown origin) using fluorogenic tetrapeptide RHKK(Ac) substrate at <50 uM by fluorescence assay
T2 sequence (Q92769 whole entry, the tested form may be a part): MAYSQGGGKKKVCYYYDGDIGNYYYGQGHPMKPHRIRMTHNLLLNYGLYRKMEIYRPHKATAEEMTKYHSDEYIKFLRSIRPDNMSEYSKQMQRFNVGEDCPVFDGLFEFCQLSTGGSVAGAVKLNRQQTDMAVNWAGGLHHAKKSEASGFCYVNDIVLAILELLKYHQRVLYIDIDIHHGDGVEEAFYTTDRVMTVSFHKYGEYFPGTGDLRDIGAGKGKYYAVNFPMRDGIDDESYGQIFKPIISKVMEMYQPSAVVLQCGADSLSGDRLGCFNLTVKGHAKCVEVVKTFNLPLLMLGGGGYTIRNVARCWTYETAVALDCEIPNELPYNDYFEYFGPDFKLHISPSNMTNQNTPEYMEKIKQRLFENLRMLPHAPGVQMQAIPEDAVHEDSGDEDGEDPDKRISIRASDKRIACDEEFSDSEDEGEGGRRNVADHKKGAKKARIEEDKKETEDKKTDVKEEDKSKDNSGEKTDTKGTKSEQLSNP
How it was run: (§1)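 Fluorogenic assay with the tetrapeptide RHKK(Ac) substrate (p53 residues 379–382) at 50 μM.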

Histone deacetylase 8 = target: T3, Histone deacetylase 8 (Homo sapiens, UniProt Q9BY41); experiment: Inhibition of HDAC8 (unknown origin) using fluorogenic tetrapeptide RHK(Ac)K(Ac) substrate by fluorescence assay
T3 sequence (Q9BY41 whole entry): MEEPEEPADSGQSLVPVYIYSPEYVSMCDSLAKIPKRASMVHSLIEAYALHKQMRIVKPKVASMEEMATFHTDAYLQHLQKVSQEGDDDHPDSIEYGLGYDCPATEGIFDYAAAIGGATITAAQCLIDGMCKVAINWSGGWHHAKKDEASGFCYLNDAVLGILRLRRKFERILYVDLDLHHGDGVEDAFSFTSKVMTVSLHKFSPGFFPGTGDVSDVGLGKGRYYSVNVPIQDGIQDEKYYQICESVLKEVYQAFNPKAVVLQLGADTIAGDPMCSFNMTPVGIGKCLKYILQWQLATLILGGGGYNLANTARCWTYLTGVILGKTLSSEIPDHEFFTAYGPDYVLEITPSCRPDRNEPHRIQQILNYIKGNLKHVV

Histone deacetylase 3 [3] = target: T4, Histone deacetylase 3 (Homo sapiens, UniProt O15379); experiment: Inhibition of HDAC3 (unknown origin) using fluorogenic tetrapeptide RHKK(Ac) substrate at <50 uM by fluorescence assay; how it was run: as §1
T4 sequence (O15379 whole entry): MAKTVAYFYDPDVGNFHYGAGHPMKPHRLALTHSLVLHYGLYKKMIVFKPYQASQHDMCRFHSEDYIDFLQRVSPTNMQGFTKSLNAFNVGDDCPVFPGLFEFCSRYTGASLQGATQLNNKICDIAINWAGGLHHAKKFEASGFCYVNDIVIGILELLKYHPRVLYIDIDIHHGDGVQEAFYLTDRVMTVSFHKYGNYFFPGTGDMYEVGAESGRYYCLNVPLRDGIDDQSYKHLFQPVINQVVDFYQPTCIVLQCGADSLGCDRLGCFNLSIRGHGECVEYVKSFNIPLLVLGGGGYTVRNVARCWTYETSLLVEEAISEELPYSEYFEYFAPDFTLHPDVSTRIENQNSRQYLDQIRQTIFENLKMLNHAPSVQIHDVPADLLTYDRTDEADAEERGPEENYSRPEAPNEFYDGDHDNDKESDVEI

Histone deacetylase 11 = target: T5, Histone deacetylase 11 (Homo sapiens, UniProt Q96DB2); experiment: Inhibition of HDAC11 (unknown origin) using fluorogenic tetrapeptide RHKK(Ac) substrate by fluorescence assay
T5 sequence (Q96DB2 whole entry): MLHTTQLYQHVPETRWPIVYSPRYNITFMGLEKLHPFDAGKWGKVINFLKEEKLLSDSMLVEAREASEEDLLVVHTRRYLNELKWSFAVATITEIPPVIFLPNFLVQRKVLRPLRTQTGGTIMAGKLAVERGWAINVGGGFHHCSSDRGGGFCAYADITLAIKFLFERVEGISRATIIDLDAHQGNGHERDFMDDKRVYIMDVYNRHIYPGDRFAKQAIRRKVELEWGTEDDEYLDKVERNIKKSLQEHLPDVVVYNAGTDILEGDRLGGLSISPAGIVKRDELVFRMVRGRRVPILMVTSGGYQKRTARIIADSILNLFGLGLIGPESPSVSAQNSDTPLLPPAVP

Histone deacetylase 1 [4] = target: T6, Histone deacetylase 1 (Homo sapiens, UniProt Q13547); experiment: Inhibition of HDAC1 (unknown origin) using fluorogenic tetrapeptide RHKK(Ac) substrate at <50 uM by fluorescence assay; how it was run: as §1
T6 sequence (Q13547 whole entry): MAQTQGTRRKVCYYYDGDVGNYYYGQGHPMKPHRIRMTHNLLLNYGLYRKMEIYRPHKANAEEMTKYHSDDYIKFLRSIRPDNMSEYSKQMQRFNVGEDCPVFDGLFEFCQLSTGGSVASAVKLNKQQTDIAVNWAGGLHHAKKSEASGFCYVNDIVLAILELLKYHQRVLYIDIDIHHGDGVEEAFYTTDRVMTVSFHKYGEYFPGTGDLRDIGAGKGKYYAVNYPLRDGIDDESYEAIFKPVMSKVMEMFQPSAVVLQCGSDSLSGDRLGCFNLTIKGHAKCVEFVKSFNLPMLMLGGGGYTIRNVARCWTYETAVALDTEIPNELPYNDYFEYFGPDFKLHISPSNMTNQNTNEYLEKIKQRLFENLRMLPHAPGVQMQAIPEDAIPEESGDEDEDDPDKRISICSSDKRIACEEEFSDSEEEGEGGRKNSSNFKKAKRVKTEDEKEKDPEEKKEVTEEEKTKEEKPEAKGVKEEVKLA

[5] = target: T7, Protein deacetylase HDAC6 (Homo sapiens, UniProt Q9UBN7); experiment: Inhibition of HDAC6 (unknown origin) using fluorogenic tetrapeptide RHKK(Ac) substrate by fluorescence assay
T7 sequence (Q9UBN7 whole entry): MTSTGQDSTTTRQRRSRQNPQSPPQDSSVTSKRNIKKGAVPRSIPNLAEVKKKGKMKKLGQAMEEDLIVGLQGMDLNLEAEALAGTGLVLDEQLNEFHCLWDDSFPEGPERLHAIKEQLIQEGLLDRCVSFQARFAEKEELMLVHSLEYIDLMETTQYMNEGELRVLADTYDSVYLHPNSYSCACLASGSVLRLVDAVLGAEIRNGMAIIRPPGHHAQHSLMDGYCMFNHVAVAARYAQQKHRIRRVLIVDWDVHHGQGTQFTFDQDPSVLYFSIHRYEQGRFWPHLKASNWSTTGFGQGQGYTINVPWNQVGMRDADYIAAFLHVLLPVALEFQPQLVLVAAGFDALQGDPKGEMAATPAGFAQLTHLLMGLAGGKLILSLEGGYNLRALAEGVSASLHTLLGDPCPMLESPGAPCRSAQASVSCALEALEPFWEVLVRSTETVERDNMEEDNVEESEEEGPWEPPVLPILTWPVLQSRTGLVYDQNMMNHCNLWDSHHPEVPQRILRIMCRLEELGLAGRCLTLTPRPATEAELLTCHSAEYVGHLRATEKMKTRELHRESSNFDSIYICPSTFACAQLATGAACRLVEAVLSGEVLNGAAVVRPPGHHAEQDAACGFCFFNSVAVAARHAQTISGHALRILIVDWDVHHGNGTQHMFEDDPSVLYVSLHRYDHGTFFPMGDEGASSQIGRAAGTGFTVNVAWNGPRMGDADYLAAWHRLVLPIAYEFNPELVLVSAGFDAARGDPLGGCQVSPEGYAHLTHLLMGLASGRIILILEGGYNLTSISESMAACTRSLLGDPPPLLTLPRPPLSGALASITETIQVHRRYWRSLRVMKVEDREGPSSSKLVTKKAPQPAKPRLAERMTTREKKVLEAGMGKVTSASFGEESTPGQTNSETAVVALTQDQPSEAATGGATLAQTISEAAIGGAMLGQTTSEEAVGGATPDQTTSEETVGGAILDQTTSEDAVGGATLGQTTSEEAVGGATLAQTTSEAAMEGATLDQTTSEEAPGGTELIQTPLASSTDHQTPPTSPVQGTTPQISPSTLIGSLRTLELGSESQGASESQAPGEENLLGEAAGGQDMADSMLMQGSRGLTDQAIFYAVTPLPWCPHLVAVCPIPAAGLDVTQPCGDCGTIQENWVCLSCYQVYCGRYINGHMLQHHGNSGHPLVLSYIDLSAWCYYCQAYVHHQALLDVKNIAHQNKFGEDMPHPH

NCI-H460 = experiment: Cytotoxicity against human NCI-H460 cells after 24 hrs by SRB assay; type: functional, cell-based; settings: NCI-H460, 24 h
How it was run: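 NCI-H460 cells were grown in RPMI-1640 with L-glutamine, 10% heat-inactivated FCS and 50 μg/mL gentamicin. Cells were seeded at about 10% confluence and allowed to recover for 24 h. They were exposed to varying concentrations for 24 h, washed, then cultured a further 48 h. Surviving cells were measured by SRB. IC50 is the 50% reduction in cell number versus vehicle, from dose–response curve fitting; means of at least three experiments.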

[6] = Solubility of the compound in water; type: physicochemical
Histone deacetylase 2 [7] = target: T2, Histone deacetylase 2; experiment: Inhibition of HDAC2 (unknown origin) using fluorogenic tetrapeptide RHKK(Ac) substrate by fluorescence assay
Histone deacetylase 1 [8] = target: T6, Histone deacetylase 1; experiment: Inhibition of HDAC1 (unknown origin) using fluorogenic tetrapeptide RHKK(Ac) substrate by fluorescence assay
Histone deacetylase 3 [9] = target: T4, Histone deacetylase 3; experiment: Inhibition of HDAC3 (unknown origin) using fluorogenic tetrapeptide RHKK(Ac) substrate by fluorescence assay
Histone deacetylase [10] = experiment: Inhibition of HDAC-mediated histone H4 deacetylation in human NCI-H460 cells after 3 hrs by Western blot analysis; type: cell-based
How it was run: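 NCI-H460 cells were plated the day before and treated 3 h across a dose range. Cells were washed with DPBS containing 5 mM NaB and lysed in HNB buffer with 1% NP-40. Histones were acid-extracted from nuclei with 0.4 equiv/L H2SO4 and precipitated with acetone. Blots were probed for acetyl-H4 against total H4. Read-out was ECL and densitometry after normalization; IC50 fitted; means of at least two experiments.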

[11] = Cytotoxicity against human HCT116 cells after 24 hrs by SRB assay; type: functional, cell-based; settings: HCT-116, 24 h
How it was run: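 HCT116 cells were cultured in McCoy's 5A with L-glutamine, 10% heat-inactivated FCS and 50 μg/mL gentamicin. After seeding at about 10% confluence and a 24 h recovery, they received drug for 24 h. Drug was washed out and cells were incubated 48 h more before SRB staining. IC50 is the 50% cell-number reduction versus vehicle, from fitted dose–response curves; means of at least two experiments.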

Histone deacetylase [12] = experiment: Inhibition of HDAC-mediated tubulin deacetylation in human NCI-H460 cells after 3 hrs by Western blot analysis; type: cell-based
How it was run: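 Cells (NCI-H460) were treated for 3 h with graded concentrations. The cytoplasmic fraction was collected after HNB/1% NP-40 lysis and centrifugation of nuclei at 2000g. This fraction was resolved by SDS-PAGE and probed for acetylated α-tubulin against α-tubulin and β-actin. Bands were detected by ECL and quantified by densitometry after normalization; IC50 fitted; means of at least two experiments.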

| SMILES | IC50 [1] [µM] | IC50 (Histone deacetylase 8) [µM] | IC50 (Histone deacetylase 11) [µM] | IC50 [5] [µM] | IC50 (NCI-H460) [µM] | IC50 (Histone deacetylase 2 [7]) [µM] | IC50 (Histone deacetylase 1 [8]) [µM] | IC50 (Histone deacetylase 3 [9]) [µM] | also measured |
| --- | --- | --- | --- | --- | --- | --- | --- | --- | --- |
| CC(C)(C)OC(=O)N[C@@H](CCCCCS)C(=O)NC1CCCC1 | 5.21 | 44 | 30.7 | 1.12 | – | – | – | – | inhibition (Histone deacetylase 2 [2]): inactive; inhibition (Histone deacetylase 3 [3]): inactive; inhibition (Histone deacetylase 1 [4]): inactive |
| O=C1CCC[C@@H](C(=O)N[C@@H](CCCCCSSCCCCC[C@H](NC(=O)[C@@H]2CCCC(=O)N2)C(=O)Nc2ccccc2)C(=O)Nc2ccccc2)N1 | – | – | – | – | 5.4 | – | – | – | – |
| CC(C)C(=O)SCCCCCCC(=O)Nc1ccccc1 | – | – | – | – | – | – | – | – | solubility [6]: > 1 mg/mL |
| CC(=O)SCCCCC[C@H](NC(=O)[C@H]1CCC(=O)N1)C(=O)Nc1cccc(C(F)(F)F)c1 | – | – | – | – | 0.03 | – | – | – | – |
| O=C1NC[C@H](c2ccccc2)[C@H]1C(=O)N[C@@H](CCCCCS)C(=O)Nc1ccccc1 | 0.007 | 2.04 | 0.012 | 0.16 | – | 2.23 | 0.053 | 0.055 | – |
| CC(=O)SCCCCC[C@H](NC(=O)[C@@H]1CCCC(=O)N1)C(=O)Nc1ccccc1 | – | – | – | – | 0.1 | – | – | – | IC50 (Histone deacetylase [10]): 0.1 µM; IC50 [11]: 0.13 µM; IC50 (Histone deacetylase [12]): 0.1 µM |
| O=C1CC[C@@H](C(=O)N[C@@H](CCCCCS)C(=O)Nc2ccccc2)N1 | 0.015 | 0.059 | 0.03 | 0.001 | – | 0.033 | 0.024 | 0.013 | – |
| CC(=O)SCCCCC[C@H](NC(=O)[C@H]1CCC(=O)N1)C(=O)Nc1cccc(C)c1 | – | – | – | – | 0.04 | – | – | – | – |
| O=C1CCC[C@@H](C(=O)N[C@@H](CCCCCS)C(=O)Nc2ccccc2)N1 | 0.011 | 0.416 | 0.006 | 0.006 | – | 0.067 | 0.015 | 0.01 | – |
| O=C1NCCC[C@@H]1C(=O)N[C@@H](CCCCCS)C(=O)Nc1ccccc1 | 0.011 | 0.122 | 0.015 | 0.001 | – | 0.048 | 0.012 | 0.005 | – |

From ChEMBL document CHEMBL3352570, “ST7612AA1, a thioacetate-ω(γ-lactam carboxamide) derivative selected from a novel generation of oral HDAC inhibitors” (J Med Chem, 2014)
